Results from ChEMBL document CHEMBL4725355, “Design, Synthesis, and Preclinical Evaluation of 3-Methyl-6-(5-thiophenyl)-1,3-dihydro-imidazo[4,5-b]pyridin-2-ones as Selective GluN2B Negative Allosteric Modulators for the Treatment of Mood Disorders” (J Med Chem, 2020).
Converted amounts (≈) assume the structure as drawn.

How the values were obtained:
[1] = Negative allosteric modulation of human GluN1a/GluN2B receptor expressed in CHO cells assessed as inhibition of glutamate and glycine-induced calcium flux preincubated for 5 mins followed by glutamate and glycine addition and measured after 5 mins by calcium 5 dye based FLIPR assay; format: cell-based
Outline: (§1)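 Tet-On CHO T-Rex cells expressing hGluN1a with GluN2A, 2B, 2C or 2D, plated at 20,000 cells/well and induced 24 h before the assay in the presence of ketamine. Cells loaded 1 h at room temperature with Calcium 5 dye, pH 7.4 HEPES buffer. Compound added 5 min, then glutamate (~EC80) plus 10 µM glycine for 5 min; FLIPR fluorescence normalized to control wells. Three independent runs in duplicate (two for some).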

[2] = Solubility of compound in phosphate buffer at pH 2 measured after 3 days; format: physicochemical; details: time 3 day
Outline: (§2)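 Solubility in aqueous buffer at pH 2 and pH 7, and in simulated gastric and intestinal fluids.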

[3] = Solubility of compound in phosphate buffer at pH 7 measured after 3 days; format: physicochemical; details: time 3 day; outline: as §2
[4] = Efflux ratio of apparent permeability across basolateral to apical side over apical to basolateral side in MDCK-MDR1 cells at 5 uM measured after 60 mins by LC-MS/MS analysis; format: ADME, cell-based, Canis lupus familiaris; details: dog
Outline: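 MDCK-MDR1 cells, passages 6-30, seeded at 3.4×10^5 cells/cm² and cultured 3 days. Test compound at 5 µM final (1% DMSO) in HBSS, pH 7.4, applied to the donor side. A→B and B→A runs at 37 °C for 60 min, in duplicate, quantified by LC/MS/MS. Efflux ratio taken as B-A/A-B; monolayer integrity checked by lucifer yellow.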

[5] = target: Voltage-gated inwardly rectifying potassium channel KCNH2 (Homo sapiens, UniProt Q12809); assay: Inhibition of human ERG expressed in CHO cells measured after 5 mins by Qpatch method; format: cell-based
Outline: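 CHO cells stably expressing hERG, whole-cell QPatch. Vehicle applied 5 min, then 0.3, 3.0, 10 and 30 µM in rising order, each concentration applied twice. Current measured after 5 min as the average of 3 voltage pulses; block taken relative to vehicle pretreatment, mean ± SEM.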

[6] = Displacement of 3-[3H] 1-(azetidin-1-yl)-2-[6-(4-fluoro-3-methyl-phenyl)pyrrolo[3,2-b]pyridin-1-yl]ethanone from GluN1a/GluN2B receptor in rat cortex membranes measured after 2 hrs by liquid scintillation counting method; format: cell membranes
Outline: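 Rat adult cortex was homogenized in 50 mM Tris pH 7.4, and membranes were washed by centrifugation. Membranes were incubated with the [3H] pyrrolopyridine tracer and test compound for 2 h at room temperature with shaking. Non-specific binding was defined with 10 µM CP-101,606. Bound tracer was separated by filtration on PEI-soaked GF/B filters and counted by liquid scintillation. Ki was obtained from a competition fit using tracer Kd; three independent runs in duplicate.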

[7] = Metabolic stability in human liver microsomes assessed as extraction ratio at 1 uM after 5 to 60 mins in presence of NADPH by LC-MS/MS analysis; format: ADME, Microsome; details: time 5-60 min, read-out: ERH
Outline: (§3)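 Human and rat liver microsomes, run in duplicate; stability reported as microsomal extraction ratio.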

[8] = Metabolic stability in rat liver microsomes assessed as extraction ratio at 1 uM after 5 to 60 mins in presence of NADPH by LC-MS/MS analysis; format: ADME, Microsome; details: time 5-60 min, read-out: ERH; outline: as §3
[9] = Clearance in Sprague-Dawley rat at 0.5 mg/kg, iv using 30% SBE-beta-CD formulation by LC-MS/MS analysis; format: ADME, organism-based; details: in vivo
Outline: (§4)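 Rat IV/PO PK at 0.5 mg/kg IV and 2.5 mg/kg PO, dosed in 30% SBE-β-CD, n=3.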

[10] = Volume of distribution at steady state in Sprague-Dawley rat at 0.5 mg/kg, iv or 2.5 mg/kg, po using 30% SBE-beta-CD formulation by LC-MS/MS analysis; format: ADME, organism-based; details: in vivo, read-out: Vdss
Outline: (§5)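 Rat PK at 0.5 mg/kg i.v. and 2.5 mg/kg p.o., vehicle 30% SBE-β-CD. n=3, values given as mean ± SD.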

[11] = Half life in Sprague-Dawley rat at 0.5 mg/kg, iv or 2.5 mg/kg, po using 30% SBE-beta-CD formulation by LC-MS/MS analysis; format: ADME, organism-based; details: in vivo
Outline: (§6)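 Rats dosed 0.5 mg/kg i.v. and 2.5 mg/kg p.o., n=3 ± SD. Default vehicle is 20% HP-β-CD; one PK set used 1:1 PEG400/water and another 30% SBE-β-CD.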

[12] = Cmax in Sprague-Dawley rat at 0.5 mg/kg, iv or 2.5 mg/kg, po using 30% SBE-beta-CD formulation by LC-MS/MS analysis; format: ADME, organism-based; set-up: dose 2.5 mg/kg; details: in vivo; outline: as §4
[13] = AUC (infinity) in Sprague-Dawley rat at 0.5 mg/kg, iv or 2.5 mg/kg, po using 30% SBE-beta-CD formulation by LC-MS/MS analysis; format: ADME, organism-based; set-up: dose 2.5 mg/kg; details: in vivo; outline: as §4
[14] = Tmax in Sprague-Dawley rat at 0.5 mg/kg, iv or 2.5 mg/kg, po using 30% SBE-beta-CD formulation by LC-MS/MS analysis; format: ADME, organism-based; details: in vivo; outline: as §5
[15] = Oral bioavailability in Sprague-Dawley rat at 2.5 mg/kg using 30% SBE-beta-CD formulation by LC-MS/MS analysis; format: ADME, organism-based; details: in vivo; outline: as §6
[16] = Ex vivo receptor occupancy at GluN2B in Sprague-Dawley rat assessed as 3-[3H] 1-(azetidin-1-yl)-2-[6-(4-fluoro-3-methyl-phenyl)pyrrolo[3,2-b]pyridin-1-yl]-ethanone labelling at 3 mg/kg, po measured after 0.5 hrs by autoradiography; format: functional
Outline: (§7)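 Rats dosed orally at 3 mg/kg in 20% HP-β-CD; brains taken at 0.5, 2 and 6 h. Ex vivo autoradiography of brain slices with the ³H pyrrolo[3,2-b]pyridine GluN2B tracer. Labelling expressed relative to matching brain areas of vehicle-treated animals; n=2, ± SEM.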

[17] = Ex vivo receptor occupancy at GluN2B in Sprague-Dawley rat assessed as 3-[3H] 1-(azetidin-1-yl)-2-[6-(4-fluoro-3-methyl-phenyl)pyrrolo[3,2-b]pyridin-1-yl]-ethanone labelling at 3 mg/kg, po measured after 2 hrs by autoradiography; format: functional; outline: as §7
[18] = Ex vivo receptor occupancy at GluN2B in Sprague-Dawley rat assessed as 3-[3H] 1-(azetidin-1-yl)-2-[6-(4-fluoro-3-methyl-phenyl)pyrrolo[3,2-b]pyridin-1-yl]-ethanone labelling at 3 mg/kg, po measured after 6 hrs by autoradiography; format: functional; outline: as §7
[19] = Cmax in Sprague-Dawley rat brain at 3 mg/kg, po after 2 hrs by LC-MS/MS analysis; format: ADME, organism-based; set-up: route oral, dose 3 mg/kg, time 2 hrs
Outline: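 Oral dose of 3 mg/kg in 20% HP-β-CD to rats. Brain concentration was measured alongside ex vivo GluN2B occupancy over a 6 h time course (0.5, 2 and 6 h), n=2.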

[20] = Tmax in Sprague-Dawley rat brain at 3 mg/kg, po by LC-MS/MS analysis; format: ADME, organism-based
Outline: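 Rats dosed orally at 3 mg/kg in 20% HP-β-CD. Brain concentrations were measured over a 6 h time course (0.5, 2, 6 h) alongside ex vivo GluN2B occupancy, n=2.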

[21] = Stability of compound in phosphate buffer at pH 2 assessed as drug decomposition measured after 24 h; details: pH 2, 24 h
[22] = Stability of compound in phosphate buffer at pH 7 assessed as drug decomposition measured after 24 h; details: pH 7, 24 h
[23] = Clearance in Sprague-Dawley rat at 0.5 mg/kg, iv using 20% HP-beta-CD formulation by LC-MS/MS analysis; format: ADME, organism-based; details: in vivo
Outline: (§8)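 Rat PK with IV and PO dosing, n=3. The usual doses were 0.5 mg/kg IV and 2.5 mg/kg PO in 20% HP-β-CD. One compound was instead given at 0.1 mg/kg IV and 0.5 mg/kg PO.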

[24] = Volume of distribution at steady state in Sprague-Dawley rat at 0.5 mg/kg, iv or 2.5 mg/kg, po using 20% HP-beta-CD formulation by LC-MS/MS analysis; format: ADME, organism-based; details: in vivo, read-out: Vdss
Outline: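 Rat PK at 0.5 mg/kg i.v. and 2.5 mg/kg p.o., vehicle 20% HP-β-CD. n=3, values given as mean ± SD.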

[25] = Half life in Sprague-Dawley rat at 0.5 mg/kg, iv or 2.5 mg/kg, po using 20% HP-beta-CD formulation by LC-MS/MS analysis; format: ADME, organism-based; details: in vivo; outline: as §6
[26] = Cmax in Sprague-Dawley rat at 0.5 mg/kg, iv or 2.5 mg/kg, po using 20% HP-beta-CD formulation by LC-MS/MS analysis; format: ADME, organism-based; set-up: dose 2.5 mg/kg; details: in vivo; outline: as §8
[27] = Oral bioavailability in Sprague-Dawley rat at 2.5 mg/kg using 20% HP-beta-CD formulation by LC-MS/MS analysis; format: ADME, organism-based; details: in vivo; outline: as §6
[28] = Negative allosteric modulation of human GluN1a/GluN2A receptor expressed in CHO cells assessed as inhibition of glutamate and glycine-induced calcium flux preincubated for 5 mins followed by glutamate and glycine addition and measured after 5 mins by calcium 5 dye based FLIPR assay; format: cell-based; outline: as §1
[29] = Negative allosteric modulation of human GluN1a/GluN2C receptor expressed in CHO cells assessed as inhibition of glutamate and glycine-induced calcium flux preincubated for 5 mins followed by glutamate and glycine addition and measured after 5 mins by calcium 5 dye based FLIPR assay; format: cell-based; outline: as §1
[30] = Negative allosteric modulation of human GluN1a/GluN2D receptor expressed in CHO cells assessed as inhibition of glutamate and glycine-induced calcium flux preincubated for 5 mins followed by glutamate and glycine addition and measured after 5 mins by calcium 5 dye based FLIPR assay; format: cell-based; outline: as §1
[31] = Protein binding in human plasma at 1 uM after 6 hrs by equilibrium dialysis method; format: ADME, cell-free; details: read-out: PPB (converted)

Chain of Voltage-gated inwardly rectifying potassium channel KCNH2 (Q12809 whole entry): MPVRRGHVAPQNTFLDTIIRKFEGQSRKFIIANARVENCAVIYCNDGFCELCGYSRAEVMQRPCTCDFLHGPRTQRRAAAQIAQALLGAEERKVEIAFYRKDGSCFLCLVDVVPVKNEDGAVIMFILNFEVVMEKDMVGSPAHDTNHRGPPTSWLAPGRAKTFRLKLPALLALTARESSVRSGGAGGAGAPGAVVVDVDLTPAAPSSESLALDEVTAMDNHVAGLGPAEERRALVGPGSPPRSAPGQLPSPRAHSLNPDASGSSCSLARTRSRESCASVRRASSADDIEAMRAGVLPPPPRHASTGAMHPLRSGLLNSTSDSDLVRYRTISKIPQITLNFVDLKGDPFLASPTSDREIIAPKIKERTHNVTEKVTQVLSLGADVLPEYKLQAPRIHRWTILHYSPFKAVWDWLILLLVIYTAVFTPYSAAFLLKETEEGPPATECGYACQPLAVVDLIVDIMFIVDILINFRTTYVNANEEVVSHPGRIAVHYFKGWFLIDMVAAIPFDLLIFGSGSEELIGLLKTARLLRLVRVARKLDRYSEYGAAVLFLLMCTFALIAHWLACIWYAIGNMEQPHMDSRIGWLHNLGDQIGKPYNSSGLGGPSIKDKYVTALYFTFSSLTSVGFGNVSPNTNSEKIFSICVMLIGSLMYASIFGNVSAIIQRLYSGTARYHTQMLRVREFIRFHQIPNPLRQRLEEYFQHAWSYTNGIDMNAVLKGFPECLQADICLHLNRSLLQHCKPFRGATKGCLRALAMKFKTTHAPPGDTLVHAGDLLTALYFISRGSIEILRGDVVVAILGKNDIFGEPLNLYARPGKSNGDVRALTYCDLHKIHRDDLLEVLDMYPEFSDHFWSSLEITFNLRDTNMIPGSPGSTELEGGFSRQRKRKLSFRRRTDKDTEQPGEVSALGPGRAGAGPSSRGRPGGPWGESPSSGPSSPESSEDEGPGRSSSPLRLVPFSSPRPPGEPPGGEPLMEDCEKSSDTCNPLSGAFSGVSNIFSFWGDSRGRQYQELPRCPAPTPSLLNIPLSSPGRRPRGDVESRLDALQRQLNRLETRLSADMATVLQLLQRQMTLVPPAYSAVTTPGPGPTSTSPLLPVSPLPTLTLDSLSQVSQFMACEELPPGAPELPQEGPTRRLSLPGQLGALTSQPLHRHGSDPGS

IC50 [1]	solubility at 72 h [2]	solubility at 72 h [3]	efflux ratio at 1 h, 5 µM [4]	Ki [6]	hepatic extraction ratio at 1 µM [7]	hepatic extraction ratio at 1 µM [8]	Compound	IC50 [5]	further results
81 nM	–	–	–	63 nM	–	–	Cn1c(=O)n(CC(=O)N2CCC2)c2cc(-c3ccc(C4CC4)s3)cnc21	> 10000 nM	–
71 nM	< 4 µM	< 4 µM	3.7	21 nM	< 0.3	0.17	Cn1c(=O)n(CC(=O)N2CC(F)C2)c2cc(-c3ccc(C(F)(F)F)s3)cnc21	> 10000 nM	clearance [9]: 20 mL/min/kg; Vd [10]: 0.9 L/kg; half-life [11]: 54 min; Cmax [12]: 1000 ng/mL; AUC(0-inf) [13]: 3610 ng·h/mL; Tmax [14]: 60 min; bioavailability [15]: 109%; Occ [16]: 74%; Occ [17]: 71%; Occ [18]: 24%; Cmax [19]: 728 ng/g; Tmax [20]: 120 min
79 nM	–	–	9.1	59 nM	< 0.3	0.52	Cn1c(=O)n(CC(=O)N2CCC2)c2cc(-c3cc(C(F)F)cs3)cnc21	> 10000 nM	Stabilty [21]: Unstable; Stabilty [22]: Unstable
25 nM	39 µM (≈ 13.4 µg/mL)	48 µM (≈ 16.4 µg/mL)	3.2	44 nM	0.56	0.78	Cc1ccc(-c2cnc3c(c2)n(CC(=O)N2CCC2)c(=O)n3C)s1	> 10000 nM	clearance [23]: 114 mL/min/kg; Vd [24]: 1.1 L/kg; half-life [25]: 12 min; Cmax [26]: 6 ng/mL; bioavailability [27]: 1%
97 nM	19 µM (≈ 7.42 µg/mL)	23 µM (≈ 8.98 µg/mL)	9	19 nM	< 0.3	< 0.2	Cn1c(=O)n(CC(=O)N2CCC2)c2cc(-c3cccc(C(F)(F)F)c3)cnc21	> 10000 nM	fraction unbound at 6 h, 1 µM [31]: 0.052
6 nM	–	–	5.8	19 nM	0.46	0.58	Cn1c(=O)n(CC(=O)N2CCC2)c2cc(-c3ccc(C(F)F)s3)cnc21	> 10000 nM	Stabilty [21]: Unstable; Stabilty [22]: Unstable

Further lines, the compound ahead of its results:

Compound	IC50 [1]	solubility at 72 h [2]	solubility at 72 h [3]	efflux ratio at 1 h, 5 µM [4]	Ki [6]	hepatic extraction ratio at 1 µM [7]	hepatic extraction ratio at 1 µM [8]	IC50 [5]	further results
Cn1c(=O)n(CC(=O)N2CC(F)C2)c2cc(-c3cccc(C(F)(F)F)c3)cnc21	118 nM	17 µM (≈ 6.94 µg/mL)	16 µM (≈ 6.53 µg/mL)	7	25 nM	< 0.3	< 0.2	> 10000 nM	–
Cc1csc(-c2cnc3c(c2)n(CC(=O)N(C)C)c(=O)n3C)c1	216 nM	31 µM (≈ 10.2 µg/mL)	25 µM (≈ 8.26 µg/mL)	3.5	270 nM	0.59	0.82	> 10000 nM	–
O=C(Cn1c(=O)[nH]c2ncc(-c3cccc(C(F)(F)F)c3)cc21)NC1CC1	–	< 4 µM	< 4 µM	–	–	–	–	> 10000 nM	IC50 [28]: > 10000 nM; IC50 [29]: > 10000 nM; IC50 [30]: > 10000 nM; fraction unbound at 6 h, 1 µM [31]: 0.004
CN(C)C(=O)Cn1c(=O)n(C)c2ncc(-c3cccc(C(F)(F)F)c3)cc21	47 nM	6 µM (≈ 2.27 µg/mL)	6 µM (≈ 2.27 µg/mL)	7	19 nM	0.38	0.31	> 10000 nM	–
